Calls of active or inactive are those of the source. The calls are words filed in the database; no cut-off is given here.
Columns and labels:
THP-1 [1] = experiment: Immunostimulatory activity in human THP-1 macrophage assessed as increase in TNF-alpha production at 15 uM incubated for 24 hrs by ELISA; assay type: functional
Procedure, shortened: (§1)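 THP-1 monocytes (0.5×10^6) differentiated 48 h with PMA 20 ng/mL, PBS-washed, held 3 h in serum-free medium, then stimulated 24 h with peptide at 1, 15 or 30 µM. TNF-α in culture supernatants (stored −80 °C) measured by ELISA at 450 nm with 540 nm correction against a 2nd-order polynomial standard curve; mean of two experiments ± SEM; one-way ANOVA.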

THP-1 [2] = experiment: Immunostimulatory activity in human THP-1 cells assessed as increase in LPS-induced ICAM-1 expression at 20 uM preincubated for 1 hr followed by LPS stimulation for 20 hrs by flow cytometry analysis; assay type: functional, cell-based; conditions: time 21.0 hrs
Procedure, shortened: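 Undifferentiated THP-1 monocytes (0.5×10^6/well, pre-cultured 24 h) pretreated 1 h with peptide (range 0.1–32 µM), then LPS 0.1 µg/mL added for 20 h. Cells pelleted, PBS-washed, resuspended in PBS with 0.1% BSA; ICAM-1 measured by flow cytometry.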

THP-1 [3] = experiment: Immunostimulatory activity in human THP-1 macrophage assessed as increase in TNF-alpha production at 30 uM incubated for 24 hrs by ELISA; assay type: functional, cell-based; procedure, shortened: as §1
THP-1 [4] = experiment: Immunostimulatory activity in human THP-1 cells assessed as increase in ICAM-1 expression level at 20 uM incubated for 21 hrs by flow cytometry analysis; assay type: functional, cell-based
Procedure, shortened: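 THP-1 monocytes in RPMI-1640 with 10% heat-inactivated FBS and 1% antibiotic/antimycotic, 5% CO2, 37 °C. 0.5×10^6 cells/well pre-cultured 24 h, then exposed to 20 µM peptide for 21 h. Cells centrifuged, PBS-washed, resuspended in PBS/0.1% BSA, stained with PE anti-CD54 antibody; flow cytometry read-out of ICAM-1.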

THP-1 [5] = experiment: Immunostimulatory activity in human THP-1 macrophage assessed as increase in LPS-induced ICAM-1 expression by measuring mean fluorescence intensity at 20 uM preincubated for 1 hr followed by LPS stimulation for 20 hrs by flow cytometry analysis (reference value: 602.95); assay type: functional; conditions: time 21 hrs

| Structure (SMILES) | Activity (THP-1 [1]) [pg/mL] | Activity (THP-1 [2]) | Activity (THP-1 [3]) | Activity (THP-1 [4]) | Flu intensity (THP-1 [5]) |
| --- | --- | --- | --- | --- | --- |
| CCCCCCNC(=O)CC[C@@H](NC(=O)[C@H](C)NC(=O)COc1cccc(N(CCCO)CCCO)c1)C(N)=O | 3306 | Active | inactive | inactive | – |
| CCCCCCNC(=O)CC[C@@H](NC(=O)[C@H](C)NC(=O)COc1cccc(N(CCCO)C(=O)CCC)c1)C(N)=O | 3105 | Active | inactive | inactive | 905.38 |
| CCCCCCNC(=O)CC[C@@H](NC(=O)[C@H](C)NC(=O)COc1cccc(N(CCO)CCO)c1)C(N)=O | 3111 | Active | inactive | inactive | – |
| CCCCCCNC(=O)CC[C@@H](NC(=O)[C@H](C)NC(=O)COc1cccc(N(CCCO)C(C)=O)c1)C(N)=O | 2902 | Active | inactive | inactive | – |
| CCCCCCNC(=O)CC[C@@H](NC(=O)[C@H](C)NC(=O)COc1cccc(N(CCO)C(C)=O)c1)C(N)=O | 3342 | Active | inactive | inactive | – |
| CCCCCCNC(=O)CC[C@@H](NC(=O)[C@H](C)NC(=O)COc1cccc(N(CCO)C(=O)CCC)c1)C(N)=O | 2806 | Active | inactive | inactive | – |
| CCCCCCNC(=O)CC[C@@H](NC(=O)[C@H](C)NC(=O)COc1cccc(NCCO)c1)C(N)=O | 3226 | Active | inactive | inactive | – |
| CCCCOC(=O)[C@@H](CCC(N)=O)NC(=O)[C@H](C)NC(=O)[C@@H](C)O[C@H]1[C@H](O)[C@@H](CO)O[C@H](O)[C@@H]1NC(C)=O | 2694 | – | – | inactive | 1436.05 |
| CCCCCCNC(=O)CC[C@@H](NC(=O)[C@H](C)NC(=O)COc1cccc(NCCCO)c1)C(N)=O | 3622 | Active | inactive | inactive | – |

— ChEMBL document CHEMBL4732048, “Amphiphilic desmuramyl peptides for the rational design of new vaccine adjuvants: Synthesis, in vitro modulation of inflammatory response and molecular docking studies” (2021)
